Measurements taken from ChEMBL document CHEMBL2069265, “Synthesis and biological evaluation of optically active conjugated γ- and δ-lactone derivatives” (2012).
Values after ≈ are worked out from the molar mass of the structure shown. Active and inactive are the calls of the source. The calls are words filed in the database; no cut-off is given here.

Legend:
[1] = tested on: Staphylococcus aureus; assay: Antibacterial activity against Staphylococcus aureus ATCC 6538 after 24 hrs; assay type: functional
[2] = tested on: Staphylococcus aureus; assay: Antibacterial activity against Staphylococcus aureus ATCC 6538 at 10 to 100 mg/ml after 24 hrs by disc diffusion method; assay type: functional
Method in brief: (§1)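 Modified disc diffusion: LB agar plates seeded at 10^6 cells/mL; 6 mm filter discs soaked in 50 µL of compound at 10–100 mg/mL in DMSO or methanol, placed on plates, 37 °C for 24 h. Inhibition zone ≥7 mm scored susceptible. Solvent discs tested; positive controls gentamicine, streptomycine or nystatin discs at 10 mg/mL.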

[3] = tested on: Bacillus subtilis; assay: Antibacterial activity against Bacillus subtilis ATCC 6633 after 24 hrs; assay type: functional
[4] = tested on: Pseudomonas aeruginosa; assay: Antibacterial activity against Pseudomonas aeruginosa ATCC 9027 after 24 hrs; assay type: functional, organism-based
[5] = tested on: Bacillus subtilis; assay: Antibacterial activity against Bacillus subtilis ATCC 6633 at 10 to 100 mg/ml after 24 hrs by disc diffusion method; assay type: functional; method in brief: as §1
[6] = tested on: Liver microsomes; assay: Antioxidant activity in Wistar rat liver microsomes assessed as reduction of lipid peroxidase activity by TBA assay; assay type: functional; set-up: concentration or dose not given beside the values; details: Microsome
Method in brief: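 TBA assay of lipid peroxidation in liver microsomes isolated from three Wistar rats, following Raj et al.; reduced lipid peroxidase activity taken as antioxidant activity, expressed as %.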

[7] = tested on: Escherichia coli; assay: Antibacterial activity against Escherichia coli ATCC 3509 at 10 to 100 mg/ml after 24 hrs by disc diffusion method; assay type: functional; method in brief: as §1
[8] = tested on: Escherichia coli; assay: Antibacterial activity against Escherichia coli ATCC 3509 after 24 hrs; assay type: functional
[9] = tested on: Radical scavenging activity; assay: Antioxidant activity assessed as DPPH radical scavenging activity at 10 to 80 uM; assay type: functional
Method in brief: (§2)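 DPPH radical scavenging per Blois; compounds 10–80 µM in methanol (some runs 10–200 µM, values reported at 80 µM). Absorbance at 517 nm; scavenging % = (A517 control − A517 sample)/A517 control × 100. Alpha tocopherol as control. Means ± SD of three parallel measurements.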

[10] = tested on: Candida albicans; assay: Antifungal activity against Candida albicans ATCC 10231 at 10 to 100 mg/ml after 24 hrs by disc diffusion method; assay type: functional; method in brief: as §1
[11] = tested on: Candida albicans; assay: Antifungal activity against Candida albicans ATCC 10231 after 24 hrs; assay type: functional
[12] = tested on: Pseudomonas aeruginosa; assay: Antibacterial activity against Pseudomonas aeruginosa ATCC 9027 at 10 to 100 mg/ml after 24 hrs by disc diffusion method; assay type: functional, organism-based; method in brief: as §1
[13] = Metal chelating activity of the compound assessed as ratio of Fe2+ concentration to compound concentration; assay type: functional
Method in brief: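 Fe3+ reducing activity by modified ferrozine method; [Fe2+] calculated from extinction coefficient 27,900 M-1cm-1 of Fe(ferrozine)2+ complex, expressed as µM Fe2+ per µM compound. Means ± SD of three parallel measurements.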

[14] = tested on: Radical scavenging activity; assay: Antioxidant activity assessed as DPPH radical scavenging activity at 11 to 1000 uM; assay type: functional
Method in brief: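 DPPH scavenging in methanol, read as loss of absorbance at 517 nm, value obtained over 1000–11 µM compound; % = (A517 control − A517 sample)/A517 control × 100. Alpha tocopherol control; three parallel measurements, means ± SD.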

[15] = tested on: Radical scavenging activity; assay: Antioxidant activity assessed as DPPH radical scavenging activity at 80 uM; assay type: functional; method in brief: as §2
[16] = tested on: Escherichia coli; assay: Antibacterial activity against Escherichia coli ATCC 3509 at 50 mg/ml after 24 hrs by disc diffusion method; assay type: functional; details: ATCC 3509, 24 h, read-out: DIZ
Method in brief: (§3)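 Disc diffusion on LB agar seeded at 10^6 cells/mL. 6 mm discs are saturated with 50 µL compound solution in DMSO or methanol and incubated at 37 °C for 24 h. Inhibition zones of 7 mm or more are counted as susceptible. Solvent discs are run, with streptomycine discs (10 mg/mL) as positive control.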

[17] = tested on: Staphylococcus aureus; assay: Antibacterial activity against Staphylococcus aureus ATCC 6538 at 50 mg/ml after 24 hrs by disc diffusion method; assay type: functional; details: ATCC 6538, 24 h, read-out: DIZ; method in brief: as §3
[18] = tested on: Radical scavenging activity; assay: Antioxidant activity assessed as DPPH radical scavenging activity at 11 uM; assay type: functional
Method in brief: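 DPPH radical scavenging at 11 µM compound in methanol, absorbance at 517 nm; % scavenging calculated from control versus sample A517. Alpha tocopherol control; mean ± SD of three parallel measurements.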

[19] = tested on: Bacillus subtilis; assay: Antibacterial activity against Bacillus subtilis ATCC 6633 at 50 mg/ml after 24 hrs by disc diffusion method; assay type: functional, organism-based
Method in brief: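 Disc diffusion on LB agar plates inoculated with 10^6 cells/mL. 6 mm filter discs saturated with 50 µL of compound solution (10–100 mg/mL in DMSO or methanol), placed on plates and incubated at 37 °C for 24 h. Inhibition zone diameter read; zones of 7 mm or more scored as susceptible. Solvent discs tested; gentamicine disc (10 mg/mL) as positive control.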

| Compound | MIC ([1]; ATCC 6538, 24 h) | diameter of the inhibition zone (DIZ) [2] | MIC ([3]; ATCC 6633, 24 h) | MIC [4] | diameter of the inhibition zone (DIZ) [5] | Activity [6] | diameter of the inhibition zone (DIZ) [7] | MIC ([8]; ATCC 3509, 24 h) | Activity [9] | diameter of the inhibition zone (DIZ) [10] | MIC ([11]; ATCC 10231, 24 h) | diameter of the inhibition zone (DIZ) [12] | Ratio [13] | MIC [1] | MIC [3] | MIC [8] | MIC [11] | other results |
| --- | --- | --- | --- | --- | --- | --- | --- | --- | --- | --- | --- | --- | --- | --- | --- | --- | --- | --- |
| CC1=CC[C@H](c2cccs2)OC1=O | 25 µg/mL (≈ 129 µM) | 10 mm | 25 µg/mL (≈ 129 µM) | inactive | 7 mm | inactive | 9 mm | 25 µg/mL (≈ 129 µM) | inactive | 9 mm | 25 µg/mL (≈ 129 µM) | inactive |  |  |  |  |  |  |
| O=C1C=CC[C@@H](c2cccs2)O1 | 50 µg/mL (≈ 277 µM) | 7 mm | 20 µg/mL (≈ 111 µM) | inactive | 8.5 mm | inactive | 8.5 mm | 30 µg/mL (≈ 166 µM) | 14% | 7 mm | 30 µg/mL (≈ 166 µM) | inactive | 0 |  |  |  |  |  |
| CC1=CC[C@@H](c2cccs2)OC1=O | 25 µg/mL (≈ 129 µM) | 7 mm | 25 µg/mL (≈ 129 µM) | inactive | 11 mm | inactive | 8 mm | 25 µg/mL (≈ 129 µM) | inactive | 9 mm | 25 µg/mL (≈ 129 µM) | inactive |  |  |  |  |  |  |
| O=C1C=CC(c2cccs2)O1 (racemic) |  | inactive |  | inactive | inactive | 58.8% | inactive |  | inactive | 9 mm | 100 µg/mL (≈ 602 µM) | inactive | 0.44 | inactive | inactive | inactive |  |  |
| CC1=CCC(c2cccs2)OC1=O (racemic) | 25 µg/mL (≈ 129 µM) | 7.5 mm |  | inactive | inactive |  | 8 mm | 12 µg/mL (≈ 61.8 µM) |  | 12 mm | 25 µg/mL (≈ 129 µM) | inactive |  |  | inactive |  |  | Activity [14]: 7.11% |
| O=C1C=CC[C@H](c2cccs2)O1 | 40 µg/mL (≈ 222 µM) | 8.5 mm | 50 µg/mL (≈ 277 µM) | inactive | 7 mm | inactive | 7 mm | 50 µg/mL (≈ 277 µM) | inactive | 7 mm | 40 µg/mL (≈ 222 µM) | inactive | 0.04 |  |  |  |  |  |
| Cc1c(C)c2c(c(C)c1O)CC[C@@](C)(CCC[C@H](C)CCC[C@H](C)CCCC(C)C)O2 |  |  |  |  |  |  |  |  | 66.2% |  |  |  |  |  |  |  |  |  |
| O=C1C=CCC(c2cccs2)O1 (racemic) | 30 µg/mL (≈ 166 µM) | 8.5 mm | 10 µg/mL (≈ 55.5 µM) | inactive | 8.5 mm |  | 8.5 mm | 20 µg/mL (≈ 111 µM) |  | 9 mm | 25 µg/mL (≈ 139 µM) | inactive |  |  |  |  |  |  |
| O=C1C=C[C@@H](c2cccs2)O1 |  | inactive |  | inactive | inactive | 54.7% | inactive |  | inactive | inactive |  | inactive | 0.015 | inactive | inactive | inactive | inactive |  |
| O=C1C=CC[C@@H](c2ccco2)O1 |  | inactive |  | inactive | inactive | 7.45% | inactive |  |  | inactive |  | inactive | 0 | inactive | inactive | inactive | inactive | Activity [15]: 38% |
| CN[C@@H]1[C@H](O[C@H]2[C@H](O[C@H]3[C@H](O)[C@@H](O)[C@H](N=C(N)N)[C@@H](O)[C@@H]3N=C(N)N)O[C@@H](C)[C@]2(O)C=O)O[C@@H](CO)[C@H](O)[C@H]1O [STREPTOMYCIN] |  |  |  |  |  |  |  |  |  |  |  |  |  |  |  |  |  | zone of inhibition at 50000 µg/mL [16]: 18 mm; zone of inhibition at 50000 µg/mL [17]: 15 mm |
| CC1=C[C@@H](c2cccs2)OC1=O |  | inactive |  | inactive | inactive |  | 9.5 mm | 25 µg/mL (≈ 139 µM) |  | inactive |  | inactive |  | inactive | inactive |  | inactive | Activity [18]: 50.6% |
| O=C1C=CC[C@H](c2ccco2)O1 |  | inactive |  | inactive | inactive | 9% | inactive |  | inactive | inactive |  | inactive | 0.0092 | inactive | inactive | inactive | inactive |  |
| CC1=CC(c2cccs2)OC1=O (racemic) |  | inactive |  | inactive | inactive |  | inactive |  |  | 7.5 mm | 25 µg/mL (≈ 139 µM) | inactive |  | inactive | inactive | inactive |  | Activity [18]: 93.3% |
| GENTAMICIN |  |  |  |  |  |  |  |  |  |  |  |  |  |  |  |  |  | inhibition zone (IZ) [19]: 17 mm |
| O=C1C=CCC(c2ccco2)O1 (racemic) |  | inactive |  | inactive | inactive | 24.5% | inactive |  |  | inactive |  | inactive | 0 | inactive | inactive | inactive | inactive | Activity [15]: 38.1% |
